Reference: ChEMBL document CHEMBL1122887, “Structure-activity studies on the N-terminal region of growth hormone releasing factor” (1985)
Calls of active or inactive are those of the source.

What was measured:
Rattus norvegicus [1] = test: Effect on plasma growth hormone in anesthetized rat at a dose of 25 ug/100 g of body weight; assay type: functional
Method in brief: (§1)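 Male Charles River rats (175–350 g) anesthetized with sodium pentobarbital (6 mg/100 g body wt); 30 min later, 6–9 per group received a single subcutaneous 0.5-mL injection of saline, GRF(1-29)NH₂ reference, or one of two analogue doses. Jugular vein blood was drawn 15 min post-injection, and plasma GH was measured by radioimmunoassay, reported as ng/mL ± SE.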

Rattus norvegicus [2] = test: Effect on plasma growth hormone in anesthetized rat at a dose of 5 ug/100 g of body weight; assay type: functional; method in brief: as §1
Rattus norvegicus [3] = test: Percent growth hormone releasing activity in anesthetized rat relative to hpGRF (1-29)NH2; assay type: functional
Method in brief: (§2)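 In pentobarbital-anesthetized male Charles River rats (6–9/group), two subcutaneous analogue doses and GRF(1-29)NH₂ reference doses were given. Plasma GH was measured by radioimmunoassay in jugular blood taken 15 min post-injection. Relative potency with 95% confidence limits came from a four-point assay design by Pugsley's method. Not active means no activity at the doses tested.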

Rattus norvegicus [4] = test: Percent growth hormone releasing activity in anesthetized rat relative to hpGRF (1-29)NH2; Not active; assay type: functional, organism-based; method in brief: as §2

| SMILES | Activity (Rattus norvegicus [3]) [%] | also measured |
| --- | --- | --- |
| CC[C@H](C)[C@H](NC(=O)[C@H](C)NC(=O)[C@H](CC(=O)O)NC(=O)[C@@H](C)NC(=O)[C@@H](Cc1ccc(O)cc1)NC(C)=O)C(=O)N[C@@H](Cc1ccccc1)C(=O)N[C@H](C(=O)N[C@@H](CC(N)=O)C(=O)N[C@@H](CO)C(=O)N[C@@H](Cc1ccc(O)cc1)C(=O)N[C@@H](CCCN=C(N)N)C(=O)N[C@@H](CCCCN)C(=O)N[C@H](C(=O)N[C@@H](CC(C)C)C(=O)NCC(=O)N[C@@H](CCC(N)=O)C(=O)N[C@@H](CC(C)C)C(=O)N[C@@H](CO)C(=O)N[C@@H](C)C(=O)N[C@@H](CCCN=C(N)N)C(=O)N[C@@H](CCCCN)C(=O)N[C@@H](CC(C)C)C(=O)N[C@@H](CC(C)C)C(=O)N[C@@H](CCC(N)=O)C(=O)N[C@@H](CC(=O)O)C(=O)N[C@H](C(=O)N[C@@H](CCSC)C(=O)N[C@@H](CO)C(=O)N[C@@H](CCCN=C(N)N)C(N)=O)[C@@H](C)CC)C(C)C)[C@@H](C)O (stereo in doubt; 7) [listing 1 of 2 here] |  | Activity (Rattus norvegicus [1]): 328 ng/mL; Activity (Rattus norvegicus [2]): 213 ng/mL |
| CC[C@H](C)[C@H](NC(=O)[C@H](C)NC(=O)[C@H](CC(=O)O)NC(=O)[C@@H](C)NC(=O)[C@@H](Cc1ccc(O)cc1)NC(C)=O)C(=O)N[C@@H](Cc1ccccc1)C(=O)N[C@H](C(=O)N[C@@H](CC(N)=O)C(=O)N[C@@H](CO)C(=O)N[C@@H](Cc1ccc(O)cc1)C(=O)N[C@@H](CCCN=C(N)N)C(=O)N[C@@H](CCCCN)C(=O)N[C@H](C(=O)N[C@@H](CC(C)C)C(=O)NCC(=O)N[C@@H](CCC(N)=O)C(=O)N[C@@H](CC(C)C)C(=O)N[C@@H](CO)C(=O)N[C@@H](C)C(=O)N[C@@H](CCCN=C(N)N)C(=O)N[C@@H](CCCCN)C(=O)N[C@@H](CC(C)C)C(=O)N[C@@H](CC(C)C)C(=O)N[C@@H](CCC(N)=O)C(=O)N[C@@H](CC(=O)O)C(=O)N[C@H](C(=O)N[C@@H](CCSC)C(=O)N[C@@H](CO)C(=O)N[C@@H](CCCN=C(N)N)C(N)=O)[C@@H](C)CC)C(C)C)[C@@H](C)O (stereo in doubt; 3) | 670 |  |
| CC[C@H](C)[C@H](NC(=O)[C@H](C)NC(=O)[C@H](CC(=O)O)NC(=O)[C@H](C)NC(=O)[C@H](Cc1ccc(O)cc1)NC(C)=O)C(=O)N[C@@H](Cc1ccccc1)C(=O)N[C@H](C(=O)N[C@@H](CC(N)=O)C(=O)N[C@@H](CO)C(=O)N[C@@H](Cc1ccc(O)cc1)C(=O)N[C@@H](CCCN=C(N)N)C(=O)N[C@@H](CCCCN)C(=O)N[C@H](C(=O)N[C@@H](CC(C)C)C(=O)NCC(=O)N[C@@H](CCC(N)=O)C(=O)N[C@@H](CC(C)C)C(=O)N[C@@H](CO)C(=O)N[C@@H](C)C(=O)N[C@@H](CCCN=C(N)N)C(=O)N[C@@H](CCCCN)C(=O)N[C@@H](CC(C)C)C(=O)N[C@@H](CC(C)C)C(=O)N[C@@H](CCC(N)=O)C(=O)N[C@@H](CC(=O)O)C(=O)N[C@H](C(=O)N[C@@H](CCSC)C(=O)N[C@@H](CO)C(=O)N[C@@H](CCCN=C(N)N)C(N)=O)[C@@H](C)CC)C(C)C)[C@@H](C)O | 1224 |  |
| CC[C@H](C)[C@H](NC(=O)[C@H](C)NC(=O)[C@H](CC(=O)O)NC(=O)[C@@H](C)NC(=O)[C@@H](Cc1ccc(O)cc1)NC(C)=O)C(=O)N[C@@H](Cc1ccccc1)C(=O)N[C@H](C(=O)N[C@@H](CC(N)=O)C(=O)N[C@@H](CO)C(=O)N[C@@H](Cc1ccc(O)cc1)C(=O)N[C@@H](CCCN=C(N)N)C(=O)N[C@@H](CCCCN)C(=O)N[C@H](C(=O)N[C@@H](CC(C)C)C(=O)NCC(=O)N[C@@H](CCC(N)=O)C(=O)N[C@@H](CC(C)C)C(=O)N[C@@H](CO)C(=O)N[C@@H](C)C(=O)N[C@@H](CCCN=C(N)N)C(=O)N[C@@H](CCCCN)C(=O)N[C@@H](CC(C)C)C(=O)N[C@@H](CC(C)C)C(=O)N[C@@H](CCC(N)=O)C(=O)N[C@@H](CC(=O)O)C(=O)N[C@H](C(=O)N[C@@H](CCSC)C(=O)N[C@@H](CO)C(=O)N[C@@H](CCCN=C(N)N)C(N)=O)[C@@H](C)CC)C(C)C)[C@@H](C)O (stereo in doubt; 7) [listing 2 of 2 here] |  | Activity (Rattus norvegicus [4]): inactive |
| CC[C@H](C)[C@H](NC(=O)[C@H](C)NC(=O)[C@H](CC(=O)O)NC(=O)[C@@H](C)NC(=O)[C@@H](Cc1ccc(O)cc1)NC(C)=O)C(=O)N[C@@H](Cc1ccccc1)C(=O)N[C@H](C(=O)N[C@@H](CC(N)=O)C(=O)N[C@@H](CO)C(=O)N[C@@H](Cc1ccc(O)cc1)C(=O)N[C@@H](CCCN=C(N)N)C(=O)N[C@@H](CCCCN)C(=O)N[C@H](C(=O)N[C@@H](CC(C)C)C(=O)NCC(=O)N[C@@H](CCC(N)=O)C(=O)N[C@@H](CC(C)C)C(=O)N[C@@H](CO)C(=O)N[C@@H](C)C(=O)N[C@@H](CCCN=C(N)N)C(=O)N[C@@H](CCCCN)C(=O)N[C@@H](CC(C)C)C(=O)N[C@@H](CC(C)C)C(=O)N[C@@H](CCC(N)=O)C(=O)N[C@@H](CC(=O)O)C(=O)N[C@H](C(=O)N[C@@H](CCSC)C(=O)N[C@@H](CO)C(=O)N[C@@H](CCCN=C(N)N)C(N)=O)[C@@H](C)CC)C(C)C)[C@@H](C)O (stereo in doubt; 6) |  | Activity (Rattus norvegicus [4]): inactive |
| CC[C@H](C)[C@H](NC(=O)[C@H](C)NC(=O)[C@H](CC(=O)O)NC(=O)[C@@H](C)NC(=O)[C@@H](Cc1ccc(O)cc1)NC(C)=O)C(=O)N[C@@H](Cc1ccccc1)C(=O)N[C@H](C(=O)N[C@@H](CC(N)=O)C(=O)N[C@@H](CO)C(=O)N[C@@H](Cc1ccc(O)cc1)C(=O)N[C@@H](CCCN=C(N)N)C(=O)N[C@@H](CCCCN)C(=O)N[C@H](C(=O)N[C@@H](CC(C)C)C(=O)NCC(=O)N[C@@H](CCC(N)=O)C(=O)N[C@@H](CC(C)C)C(=O)N[C@@H](CO)C(=O)N[C@@H](C)C(=O)N[C@@H](CCCN=C(N)N)C(=O)N[C@@H](CCCCN)C(=O)N[C@@H](CC(C)C)C(=O)N[C@@H](CC(C)C)C(=O)N[C@@H](CCC(N)=O)C(=O)N[C@@H](CC(=O)O)C(=O)N[C@H](C(=O)N[C@@H](CCSC)C(=O)N[C@@H](CO)C(=O)N[C@@H](CCCN=C(N)N)C(N)=O)[C@@H](C)CC)C(C)C)[C@@H](C)O (stereo in doubt; 1) | 993 |  |
| CC[C@H](C)[C@H](NC(=O)[C@H](C)NC(=O)[C@H](CC(=O)O)NC(=O)[C@@H](C)NC(=O)[C@@H](N)Cc1ccc(O)cc1)C(=O)N[C@@H](Cc1ccccc1)C(=O)N[C@H](C(=O)N[C@@H](CC(N)=O)C(=O)N[C@@H](CO)C(=O)N[C@@H](Cc1ccc(O)cc1)C(=O)N[C@@H](CCCN=C(N)N)C(=O)N[C@@H](CCCCN)C(=O)N[C@H](C(=O)N[C@@H](CC(C)C)C(=O)NCC(=O)N[C@@H](CCC(N)=O)C(=O)N[C@@H](CC(C)C)C(=O)N[C@@H](CO)C(=O)N[C@@H](C)C(=O)N[C@@H](CCCN=C(N)N)C(=O)N[C@@H](CCCCN)C(=O)N[C@@H](CC(C)C)C(=O)N[C@@H](CC(C)C)C(=O)N[C@@H](CCC(N)=O)C(=O)N[C@@H](CC(=O)O)C(=O)N[C@H](C(=O)N[C@@H](CCSC)C(=O)N[C@@H](CO)C(=O)N[C@@H](CCCN=C(N)N)C(N)=O)[C@@H](C)CC)C(C)C)[C@@H](C)O | 5146 |  |
